The test system of test [1] is MCF-7 (human breast adenocarcinoma) cell line. In words: Colorimetric MTT cytotoxicity assay, MCF-7. Type of test: cell-based. The conditions noted are these: for IC50: Homo sapiens. In general terms: Formazan colour is commonly taken as a measure of viable cells.
The subject of test [2] is CT26 (murine colon carcinoma) cell line. In words: Colorimetric MTT cytotoxicity assay, CT26. Type of test: cell-based.
The subject of test [3] is MRC-5 (human lung fibroblasts, non-cancerous). In words: Colorimetric MTT cytotoxicity assay, MRC-5. Type of test: cell-based. Particulars: MRC5, 72 h, read-out: IC50 MRC-5. The essentials:
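MRC-5 cells from ATCC, trypsinized, seeded at 6000 cells/well (6 × 10^4 cells/mL), grown 24 h, then exposed 72 h to test compound serially diluted in complete medium. Medium replaced with MTT in media (5 mg/mL) for 45 min; formazan dissolved in DMSO, OD at 570 nm. T/C versus untreated cells; IC50 interpolated from concentration-effect curves; ≥3 independent experiments, triplicates per concentration.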

Test [4] shares this test system. Particulars: read-out: IC50 MRC-5; taken from the literature; cited from earlier work.

Like-named read-outs stand apart in the source and are kept apart here.

For the compound `C=C(C)[C@H]1CC[C@@]2(C)CC[C@]3(C)C[C@H]4[C@@H](C)CC(=O)[C@H]4/C(C=O)=C\C[C@H]3[C@H]12` [compound 1, Variecolin], the IC50 is 1400 ± 300 nM in test [1] (MCF7, 72 h, read-out: IC50 MCF-7); 1000 to 8000 nM in test [1] (MCF7, read-out: IC50s in both cancer cell lines); 1000 ± 300 nM in test [2] (Mus musculus, CT26, 72 h, read-out: IC50 CT26); 1100 ± 200 nM in test [3]. Besides, the “SF MCF-7 (selectivity factor)” value in test [1] (IC50(MRC-5)/IC50(MCF-7)) stood at 0.8. Also, the “SF CT26 (selectivity factor)” value in test [2] (IC50(MRC-5)/IC50(CT26)) is listed as 1.1.
Regarding `CC(=O)O[C@H]1C(=O)[C@@]2(C)[C@H]([C@H](OC(=O)c3ccccc3)[C@]3(O)C[C@H](OC(=O)[C@H](O)[C@@H](NC(=O)c4ccccc4)c4ccccc4)C(C)=C1C3(C)C)[C@]1(OC(C)=O)CO[C@@H]1C[C@@H]2O` [Paclitaxel], in test [4], the IC50 is 2.61 nM.
